# Measurements of several laboratories.
# Compare with care: the assays were run in different laboratories.
# SQLE: Squalene monooxygenase (SQLE, Homo sapiens, UniProt Q14534)
# FABP1: Fatty acid-binding protein, liver (FABP1, Homo sapiens, UniProt P07148)
# SLC22A6: Solute carrier family 22 member 6 (SLC22A6, Homo sapiens, UniProt Q4U2R8)
# MAL12: Alpha-glucosidase MAL12 (MAL12, Saccharomyces cerevisiae S288c, UniProt P53341)
Compound,target,test,system,conditions,IC50 [µM]
OCCN1CCN(CCCN2c3ccccc3Sc3ccc(C(F)(F)F)cc32)CC1,SQLE,"enzyme activity, inhibitor, absorbance",,"pH 7.4, with preincubation",12.3
CCCOc1ccc2c(c1)O/C(=C\c1ccc(OC(C)(C)C(=O)O)c(Cl)c1)C2=O,FABP1,"cell-free assay, inhibitor, fluorescence",,pH 7.4,7.7
Nc1ccn(C[C@@H](CO)OCP(=O)(O)O)c(=O)n1,"Solute carrier family 22 member 6 (SLC22A6, Homo sapiens, UniProt Q4U2R8, N439A)","transporter uptake, inhibitor, fluorescence",,,225
CC(C)NC(=O)COc1cccc(-c2nc(Nc3ccc4[nH]ncc4c3)c3ccccc3n2)c1,SLC22A6,"transporter uptake, inhibitor, radiometric",HEK293,,> 1
Cc1cc2c(cc1C)N[C@H](c1ccccc1)[C@@H](O)C(=O)N2,"Cyclin-dependent kinase 5 (CDK5, Homo sapiens, UniProt Q00535)","enzyme activity, inhibitor, ELISA",,,0.663
COc1ccc(Cl)cc1C(=O)NCCc1ccc(S(=O)(=O)NC(=O)NC2CCCCC2)cc1,SLC22A6,"transporter uptake, inhibitor, fluorescence",,,2.4
NS(=O)(=O)c1ccc(-n2nc(C(=O)NN=Cc3ccc(O)cc3)cc2-c2ccccc2)cc1,"Focal adhesion kinase 1 (PTK2, Homo sapiens, UniProt Q05397)","enzyme activity, inhibitor, ELISA",,,17.1
COc1cc(C2Oc3cc([C@H]4Oc5cc(O)cc(O)c5C(=O)[C@@H]4O)ccc3OC2CO)ccc1O (stereo partly drawn),SQLE,"enzyme activity, inhibitor, radiometric",,,1.88
COc1ccc2c(c1)O/C(=C\c1cc(C)c(OC(C)(C)C(=O)O)c(C)c1)C2=O,FABP1,"cell-free assay, inhibitor, fluorescence",,pH 7.4,9
N=C(N)c1ccc2cc(OC(=O)c3ccc(N=C(N)N)cc3)ccc2c1,"Coagulation factor IX (F9, Homo sapiens, UniProt P00740)","enzyme activity, inhibitor",,,0.086
COc1ccc(NC(=O)N2CCN(c3ccnc(Nc4ccc(Cl)cc4)n3)[C@H](C)C2)cc1,MAL12,"enzyme activity, inhibitor, absorbance",,pH 6.9,23.4
CC(=O)C1=C(C)n2c(=O)c3ccccc3c(=O)n2C1c1cn(-c2ccccc2)nc1-c1ccc(O)cc1 (stereo not drawn),MAL12,"enzyme activity, inhibitor, absorbance",,,494
C[C@@H]1CN(C(=O)Nc2ccc(Cl)c(Cl)c2)CCN1c1ccnc(Nc2ccc(Cl)cc2)n1,MAL12,"enzyme activity, inhibitor, absorbance",,pH 6.9,4.53
O=C1C[C@@H](c2ccc(O)cc2)Oc2cc(O)cc(O)c21,SQLE,"enzyme activity, inhibitor, radiometric",,,6.52
O=C1COc2ccc(NS(=O)(=O)c3cccc(Cl)c3)cc2CN1C1CCCc2ccccc21 (stereo not drawn),"Replicase polyprotein 1ab, papain-like protease (rep, Severe acute respiratory syndrome coronavirus 2, UniProt P0DTD1)","enzyme activity, inhibitor, fluorescence",,,6
CCCOc1ccc2c(c1)O/C(=C\c1ccc(OC(C)(C)C(=O)O)cc1)C2=O,FABP1,"cell-free assay, inhibitor, fluorescence",,pH 7.4,9.4
CCN(CC)C(C)CN1c2ccccc2Sc2ccccc21 (stereo not drawn),SQLE,"enzyme activity, inhibitor, absorbance",,"pH 7.4, with preincubation",1.69
CC(=O)C1=C(C)n2c(=O)c3ccccc3c(=O)n2C1c1cn(-c2ccccc2)nc1-c1ccc(Br)cc1 (stereo not drawn),MAL12,"enzyme activity, inhibitor, absorbance",,,18.6
CCCOc1ccc2c(c1)O/C(=C\c1ccc(OC(C)C(=O)O)cc1)C2=O (stereo not drawn),FABP1,"cell-free assay, inhibitor, fluorescence",,pH 7.4,10.4
C[C@H]1CN(C(=O)Nc2ccc(C(F)(F)F)cc2)CCN1c1ccnc(Nc2cccc(O)c2)n1,MAL12,"enzyme activity, inhibitor, absorbance",,pH 6.9,2.05
CC(=O)C1=C(C)n2c(=O)c3ccccc3c(=O)n2C1c1cn(-c2ccccc2)nc1-c1ccccc1 (stereo not drawn),MAL12,"enzyme activity, inhibitor, absorbance",,,15.4
C[C@H]1CN(C(=O)Nc2ccc(C(F)(F)F)cc2)CCN1c1ccnc(Nc2ccc(Cl)cc2)n1,MAL12,"enzyme activity, inhibitor, absorbance",,pH 6.9,1.1
CN1CCC(CNc2ccc3ncc(-c4cccc(OC(F)(F)F)c4)n3n2)CC1,"Alpha-1A adrenergic receptor (ADRA1A, Homo sapiens, UniProt P35348)","calcium signal, antagonist",,,4.81
C[C@H]1CN(C(=O)Nc2ccc(C(F)(F)F)cc2)CCN1c1ccnc(Nc2ccccc2Cl)n1,MAL12,"enzyme activity, inhibitor, absorbance",,pH 6.9,4.21
CCCOc1ccc2c(c1)O/C(=C\c1ccc(OC(C)(C)C(=O)O)c(C)c1)C2=O,FABP1,"cell-free assay, inhibitor, fluorescence",,pH 7.4,5.8
C[C@H]1CN(C(=O)Nc2ccc(C(F)(F)F)cc2)CCN1c1ccnc(Nc2ccc(Cl)c(O)c2)n1,MAL12,"enzyme activity, inhibitor, absorbance",,pH 6.9,0.44
CC(CN1CCN(CCOCCO)CC1)CN1c2ccccc2Sc2ccccc21 (stereo not drawn),SQLE,"enzyme activity, inhibitor, absorbance",,"pH 7.4, with preincubation",10
CCOc1ccc2c(c1)O/C(=C\c1cc(C)c(OC(C)(C)C(=O)O)c(C)c1)C2=O,FABP1,"cell-free assay, inhibitor, fluorescence",,pH 7.4,8.6
O=c1cc(-c2ccc(O)cc2)oc2cc(O[C@@H]3O[C@H](CO)[C@@H](O)[C@H](O)[C@H]3O)cc(O)c12,SQLE,"enzyme activity, inhibitor, radiometric",,,1.74
Cc1ccc(NC(=O)N2CCN(c3ccnc(Nc4ccc(Cl)cc4)n3)[C@H](C)C2)cc1,MAL12,"enzyme activity, inhibitor, absorbance",,pH 6.9,7.78
